Shown are actives, neighbours in structure and some others; about 1.2% of the full set was active somewhere.
zfTRPN1 agonist: zebrafish TRPN1 channel agonists, primary screen, cell-based, HEK293, calcium fluorescence; activation, % at 3 µM; hit rate 0.18% among 220,000; transient receptor potential cation channel N1 (TRPN1/NompC), Danio rerio; HEK293 zebrafish TRPN1-YFP, Fluo-8 calcium fluorescence; 100% = response to 87 µM carbachol;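 active = activation above its plate's cutoff, the mean activation of test wells on that plate plus 3 SD, cut at about 19% in these data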;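 also: 0% = DMSO alone and 100% = 87 µM carbachol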
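Control set: carbachol 87 µM as high control, DMSO as low control; system: HEK293 stable line with zebrafish TRPN1-YFP; read-out: % activation versus carbachol response; detection: intracellular calcium fluorescence with Fluo-8; doses: single test compound dose, 3 µM nominal, 0.3% DMSO; schedule: dye 1 h 37 °C plus 30 min RT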
CRFR2-BP antag: antagonists of CRF-BP/CRF-R2 complex, primary screen, cell-based, HEK293, calcium dye fluorescence, uHTS | CRF-induced calcium fluorescence | inhibition, % at 11.8 µM | hit rate 0.59% among 350,000;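 active = inhibition of the ligand-induced calcium signal above about 50% at the single tested concentration, limit read from the data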
CRFBP-R2 agonist: agonists of CRF-BP/CRF-R2 complex, primary screen, cell-based, HEK293, calcium dye fluorescence, uHTS. activation, % at 13.2 µM. calcium dye fluorescence (FLIPR); percent of saturating CRF peptide response. hit rate 0.46% among 350,000. AID 588473, 2011. CRF-binding protein / CRF receptor 2 complex (human);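 active = activation of at least 50%, plus an integration ratio under a set limit after plate pattern correction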;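 also: plate controls were neutral control wells without compound for no effect and CRF at EC100 for full effect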
TRPML3 ag: human TRPML3 channel agonists, primary screen, cell-based, HEK293 TRPML3-YFP, Fluo-8 calcium fluorescence, 3 µM. 100% = the carbachol control signal. Mucolipin-3 (Homo sapiens), Q8TDD5. hit rate 0.29% among 220,000. activation, % at 3 µM;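 active = activation above its plate's cutoff, the mean activation of the plate's test wells plus 3 SD, cut at about 12% in these data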;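 also: 0% = DMSO only wells and 100% = carbachol wells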
Target sequence (Q8TDD5 whole entry, looked up): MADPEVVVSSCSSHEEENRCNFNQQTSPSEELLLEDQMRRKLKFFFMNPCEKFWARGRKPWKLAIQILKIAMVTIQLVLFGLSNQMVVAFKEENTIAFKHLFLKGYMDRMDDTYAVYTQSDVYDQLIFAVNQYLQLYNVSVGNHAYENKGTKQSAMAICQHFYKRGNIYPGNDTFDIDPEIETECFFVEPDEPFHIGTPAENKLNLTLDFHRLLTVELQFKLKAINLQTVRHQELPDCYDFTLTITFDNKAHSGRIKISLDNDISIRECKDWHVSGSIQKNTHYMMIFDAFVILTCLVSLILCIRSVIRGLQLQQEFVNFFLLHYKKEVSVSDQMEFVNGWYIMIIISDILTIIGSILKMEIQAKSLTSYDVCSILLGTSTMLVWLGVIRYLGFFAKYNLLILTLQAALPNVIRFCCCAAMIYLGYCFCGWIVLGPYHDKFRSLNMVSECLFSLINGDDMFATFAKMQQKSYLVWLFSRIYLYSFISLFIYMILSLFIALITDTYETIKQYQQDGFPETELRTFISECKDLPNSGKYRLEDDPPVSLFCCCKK
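Test system: TRPML3-YFP stable HEK293 cells. Doses: single point at 3 µM. Incubation: dye loading 1 h 37 °C then 30 min ambient, 125 s read. Signal: Fluo-8 calcium dye fluorescence, ex 470-495, em 515-575 nm. Measure: percent activation from peak-to-basal fluorescence ratio, scaled between DMSO and carbachol.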
Active calls of the source: *.

How did COc1ccccc1N/C=C/c1onc(C)c1[N+](=O)[O-] do in these assays?
zfTRPN1 agonist: 5; CRFR2-BP antag: -68; CRFBP-R2 agonist: 89*; TRPML3 ag: 3

How did COc1ccc(OC)c(-c2c3cc(O)c(=O)cc-3oc3cc(O)c(O)cc23)c1 do in these assays?
zfTRPN1 agonist: 7; CRFR2-BP antag: -71; CRFBP-R2 agonist: 145*; TRPML3 ag: 3

What do the screens show for `COc1ccc2c(c1)c(CC(=O)Nc1cc(C)ccc1C)c(C)n2C(=O)c1ccc(Cl)cc1`?
zfTRPN1 agonist: 3; CRFR2-BP antag: -97; CRFBP-R2 agonist: 89*; TRPML3 ag: 1

How did CN(CC(=O)Nc1ccc(F)cc1)C(=O)COc1ccccc1Cc1ccccc1 do in these assays?
CRFR2-BP antag: -6; CRFBP-R2 agonist: 2

What do the screens show for `CC(=O)N1N=C(c2cccs2)CC1c1cccs1` (stereo not given)?
zfTRPN1 agonist: -1; CRFR2-BP antag: -7; CRFBP-R2 agonist: -2; TRPML3 ag: 0

What do the screens show for `CC(C)(C)C(=O)NC(=S)NCCc1ccccc1`?
zfTRPN1 agonist: -2; CRFR2-BP antag: 51*; CRFBP-R2 agonist: 0; TRPML3 ag: -1

Results for COc1ccc(C2Nc3ccccc3C(=O)N2c2ccc(F)cc2)cc1CSc1ccccn1 (stereo not given) ?
zfTRPN1 agonist: -2; CRFR2-BP antag: 17; CRFBP-R2 agonist: -2; TRPML3 ag: 0

What do the screens show for `CCOc1ccc(S(=O)(=O)N2CCN(C(=O)CN3C(=O)NC4(CCCC4)C3=O)CC2)cc1`?
CRFR2-BP antag: 0; CRFBP-R2 agonist: 0

What do the screens show for `O=C(Nc1cccc2ncccc12)c1ccc2c(c1)OCCO2`?
zfTRPN1 agonist: 1; CRFR2-BP antag: 13; CRFBP-R2 agonist: 57*; TRPML3 ag: 0

What do the screens show for `Fc1ccc(-c2cc(C(F)(F)C(F)F)[nH]n2)cc1`?
zfTRPN1 agonist: 13; CRFR2-BP antag: -86; CRFBP-R2 agonist: 78*; TRPML3 ag: 10

Results for COC(=O)c1ccc(NC(=O)c2ccc(NC(=O)c3ccco3)cc2)cc1 ?
CRFR2-BP antag: 1; CRFBP-R2 agonist: 0

What do the screens show for `Cc1ccc(S(=O)(=O)Nc2nc3ccccc3nc2Nc2cccc(S(=O)(=O)N3CCCC3)c2)cc1`?
zfTRPN1 agonist: 0; CRFR2-BP antag: 26; CRFBP-R2 agonist: 14; TRPML3 ag: 0

Results for C(=C\c1ccc2ccccc2n1)/c1ccccc1 ?
zfTRPN1 agonist: -1; CRFR2-BP antag: 7; CRFBP-R2 agonist: -1; TRPML3 ag: 0

Results for O=c1[nH]c2cc3c(cc2cc1C(c1nnnn1C1CCCCC1)N1CCSCC1)OCCO3 (stereo not given) ?
zfTRPN1 agonist: 1; CRFR2-BP antag: -80; CRFBP-R2 agonist: 54*; TRPML3 ag: 1

How did CSc1ncccc1C(=O)OCC(=O)N1CCN(C(=O)c2ccco2)CC1 do in these assays?
CRFR2-BP antag: 0; CRFBP-R2 agonist: -3

Results for Cc1ccc(S(=O)(=O)/N=C2/NC(=O)/C(=C\c3cc(Br)cc(Br)c3O)S2)cc1 ?
CRFR2-BP antag: -77; CRFBP-R2 agonist: 77*

What do the screens show for `CCCNC(=O)Cn1c(=O)/c(=C/c2ccc(-c3cccc([N+](=O)[O-])c3)o2)s/c1=C\C(=O)C(C)(C)C`?
CRFR2-BP antag: -51; CRFBP-R2 agonist: 32

What do the screens show for `COc1cc(/C=C/C(=O)O)ccc1O`?
CRFR2-BP antag: 3; CRFBP-R2 agonist: -2

What do the screens show for `Cc1sc(NC(=O)C2CCCCC2C(=O)O)c(C(N)=O)c1-c1ccc(C(C)(C)C)cc1` (stereo not given)?
zfTRPN1 agonist: 0; CRFR2-BP antag: 31; CRFBP-R2 agonist: 104*; TRPML3 ag: 0

How did COc1ccc(CN2CCS(=O)(=O)CC2)cc1OC do in these assays?
zfTRPN1 agonist: 2; CRFR2-BP antag: 64*; CRFBP-R2 agonist: 5; TRPML3 ag: 1

What do the screens show for `C/C=C(/C)C(=O)OC1CC(C)(C)C[C@H]2C3=CC[C@@H]4[C@@]5(C)CCC(O[C@@H]6O[C@@H](C(=O)O)[C@@H](O)C(O[C@@H]7OC[C@H](O)[C@@H](O)[C@@H]7O[C@@H]7OC(CO)C(O)[C@@H](O)[C@@H]7O)C6O[C@@H]6OC(CO)C(O)C(O)C6O)[C@@](C)(CO)[C@@H]5CC[C@]4(C)[C@]3(C)CC(O)[C@@]12CO` (stereo not given in full)?
CRFR2-BP antag: -40; CRFBP-R2 agonist: 112*

What do the screens show for `CC(C)(CSc1ncccn1)NS(=O)(=O)c1ccccc1`?
zfTRPN1 agonist: 0; CRFR2-BP antag: 66*; CRFBP-R2 agonist: 0; TRPML3 ag: 1
